Compound activity from PubChem.
HDAC3 inh – HDAC3 deacetylase inhibitors, primary screen, biochemical, fluorescence, cell-free homogeneous; 320,000 tested, 0.15% active; recombinant HDAC3, fluorogenic peptide/trypsin coupled; inhibition, % at 8.3 µM; Histone deacetylase 3 (Homo sapiens), O15379; in the data active means inhibition above about 26%, passing the limit was not always enough; inconclusive means no clear call, values can overlap the other calls
Runt-CBFb FRET – inhibitors of RUNX1 Runt–CBFb binding, primary screen, biochemical, FRET, Cerulean-Runt, Venus-CBFb, uHTS; inhibition, % at 20 µM; Cerulean-Runt/Venus-CBFb FRET ratio 530/480, 1 h; 220,000 tested, 0.46% active; AID 1496, 2009;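 active means inhibition over about 50% at 20 µM in the single-dose screen, limit read from the data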;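 further: 0% = DMSO wells and 100% = excess unlabeled CBFb competitor control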
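test system = Cerulean-tagged RUNX1 Runt domain (FRET donor) fusion protein | reagent = Venus-CBFb binding partner, 100 nM | incubation = protein complex preformed 1 h, compound exposure 1 h, room temperature, dark | detection = FRET fluorescence | read-out basis = loss of energy transfer signal | controls = 5 µM unlabeled CBFb as full-inhibition high control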
CaV13 FRET inh – Primary screen for inhibitors of IQ motif and Ca2+-dependent inactivation inhibitor domain binding in CACNA1D, Förster resonance energy transfer in living cells, …; AID 743397; 340,000 tested, 0.098% active; inhibition, % at 12.3 µM; HEK cells, CFP/YFP FRET ICDI-IQ, plate reader, 10 min; percent FRET-ratio fall versus neutral wells;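 active means mean replicate inhibition of at least 30% and at least 1% of replicates passing that level; inconclusive means only one of the two criteria is met; inactive means neither criterion is met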;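 further: 0% = median of the neutral control wells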
RanGTP-Imp inh – inhibitors of RanGTP-importin-beta interaction, primary screen, biochemical, FRET, CFP-Ran, YFP-importin-beta, homogeneous. 300,000 tested, 1.1% active. Ran GTPase (GTP-bound) - importin-beta complex. cell-free CFP-Ran/YFP-importin-beta FRET ratio. inhibition, % (test concentration not listed);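 active means more than half of the replicate wells show a fall in the fluorescence ratio signal beyond about 16%, limit read from the data, passing the limit was not always enough; inconclusive means exactly half of the replicate wells pass the set limit; inactive means fewer than half of replicates pass the limit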;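 further: 0% = DMSO wells and 100% = Ran loaded with GDP instead of GTP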
Runt-SMMHC FRET – inhibitors of RUNX1 Runt–CBFb-SMMHC binding, primary screen, biochemical, FRET, Cerulean-Runt, Venus-CBFb-SMMHC, uHTS | Cerulean-Runt/Venus-CBFb-SMMHC FRET ratio 530/480, 1 h | inhibition, % at 20 µM | Runt-related transcription factor 1 (Homo sapiens) + Core-binding factor subunit beta … | 220,000 tested, 0.74% active;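 active means mean inhibition across duplicate retests at 20 µM reaching about 50%, limit read from the data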;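 further: 0% = DMSO wells and 100% = wells with excess untagged CBFb-SMMHC; inhibitors lower the FRET ratio by blocking Runt binding to CBFb-SMMHC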
LANA-H2B inh – blockers of LANA interaction with H2A/H2B – biochemical, FP readout, HTS, primary screen | cell-free LANA-H2A/H2B peptide, fluorescence polarization | 320,000 tested, 0.6% active | Protein LANA1 (Human herpesvirus 8 type P (isolate GK18)), Q9QR71 | inhibition, % (concentration not given with the values); in the data active means inhibition mostly above about 10%, no sharp cut-off; inactive means mostly below about 6.7%
YIC FRET counter – YIC intramolecular FRET probe signal interference, dose response, counter-screen for RanGTP-importin-beta inhibitor project, biochemical, fluorescence FRET. shares compounds with RanGTP-Imp inh. Purified YIC probe, intramolecular FRET ratio YFP/CFP. IC50, µM. 1,000 tested, 40% active. AID 435026, 2010;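 active means fitted half-maximal inhibitory concentration no more than tenfold above the top dose tested; inconclusive means flat fit with 30 to 70% activity, or poor fit; inactive means half-maximal concentration beyond tenfold above the top dose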
* hit, by the source's call. Compounds with a hit are over-represented: about 1.9% of the library has one in this group of screens.

`CCCSc1nnc(-c2c[nH]c3ccccc23)n1CC` gave HDAC3 inh -3, Runt-CBFb FRET 1, CaV13 FRET inh -7, RanGTP-Imp inh 17*, Runt-SMMHC FRET 4, LANA-H2B inh -1 and YIC FRET counter >50.
CCOC(=O)C1CCCN(C(=O)C(C)(C)Oc2ccc(Cl)cc2)C1 (stereo not given) was read as HDAC3 inh 0, Runt-CBFb FRET -2, CaV13 FRET inh -6, RanGTP-Imp inh 6, Runt-SMMHC FRET 0 and LANA-H2B inh 4.
Screening CC1(C)CC(=O)C=C(Nc2ccccc2F)C1 returned HDAC3 inh -2, Runt-CBFb FRET 1, CaV13 FRET inh -2, RanGTP-Imp inh 25*, Runt-SMMHC FRET 0, LANA-H2B inh 3 and YIC FRET counter >50.
`O=C(Nc1ccc2c(c1)OCCO2)c1ccccc1F` gave HDAC3 inh 1, Runt-CBFb FRET -1, RanGTP-Imp inh -4, Runt-SMMHC FRET -8 and LANA-H2B inh -4.
For CC1(C(=O)O)C=CCN1C(=O)c1ccccc1 (stereo not given) the results were HDAC3 inh -19, Runt-CBFb FRET -2, CaV13 FRET inh -6, RanGTP-Imp inh 19*, Runt-SMMHC FRET -1, LANA-H2B inh -4 and YIC FRET counter >50.
`CCCn1c(O)c(C=Nc2ccccc2)sc1=S` gave HDAC3 inh -3, Runt-CBFb FRET 21, CaV13 FRET inh -1, RanGTP-Imp inh 27*, Runt-SMMHC FRET 49, LANA-H2B inh -1 and YIC FRET counter 12*.
`N#Cc1ccc(/C=C(\C(=O)C(=O)O)c2ccc3ccccc3n2)cc1` gave HDAC3 inh 5, Runt-CBFb FRET 30, CaV13 FRET inh -14, RanGTP-Imp inh 20*, Runt-SMMHC FRET 64*, LANA-H2B inh 2 and YIC FRET counter 12*.
For CN(C(=O)c1ccc(NC(=O)Cc2ccc(NC(=O)C3CCN(C(=O)c4ccccc4)CC3)cc2)cc1)C1CC1 the results were HDAC3 inh -9, CaV13 FRET inh 19 and LANA-H2B inh 0.
CCOc1cc(/C=C2\N=C(C)OC2=O)cc(Br)c1OCC(=O)OC was read as HDAC3 inh 18, Runt-CBFb FRET 1, CaV13 FRET inh -7, RanGTP-Imp inh 1, Runt-SMMHC FRET -10 and LANA-H2B inh 0.
Screening COc1ccccc1C1C2=C(CC(C)(C)CC2=O)Nc2nnnn21 (stereo not given) returned HDAC3 inh -11, Runt-CBFb FRET 2, CaV13 FRET inh -14, RanGTP-Imp inh -6, Runt-SMMHC FRET 2 and LANA-H2B inh 4.
Screening COc1ccc(CCNC(=O)c2cc3c(=O)n4cccc(C)c4nc3n(CCCN3CCOCC3)c2=N)cc1 returned HDAC3 inh -7, CaV13 FRET inh -9, RanGTP-Imp inh 39*, LANA-H2B inh 3 and YIC FRET counter 4.4*.
For Oc1ccc(-c2ccccc2)cc1CN1CCCCCC1 the results were HDAC3 inh -3, CaV13 FRET inh -3, RanGTP-Imp inh 4 and LANA-H2B inh -1.
Cc1nc2nc(-c3cccs3)[nH]c2cc1Br was read as HDAC3 inh -4, CaV13 FRET inh -15, RanGTP-Imp inh -1 and LANA-H2B inh -1.
Screening C=CCn1c(SCCOc2ccc(OC)cc2)nnc1C(CO)NC(=O)c1ccc(OC)cc1 (stereo not given) returned HDAC3 inh 5, Runt-CBFb FRET 2, CaV13 FRET inh -8, RanGTP-Imp inh 19*, Runt-SMMHC FRET -5, LANA-H2B inh -1 and YIC FRET counter >50.
`O=C1CC(/C=C/c2ccco2)=Nc2ccccc2N1` gave HDAC3 inh 8, Runt-CBFb FRET 13, RanGTP-Imp inh 24*, Runt-SMMHC FRET -1, LANA-H2B inh 0 and YIC FRET counter >50.
Screening C#CCOCCOCCOCCNc1nc(N2CCN(C(=O)[C@H]([C@@H](C)O)n3cc(CCCCN)nn3)CC2)nc(N2CCN(C(=O)[C@H](CCCCN)n3cc(CCC(=O)O)nn3)CC2)n1 returned HDAC3 inh -3, CaV13 FRET inh -5 and LANA-H2B inh -3.
Screening Cc1cccc(C2=NN(c3ccc(Br)cc3)[C@@H](C(=O)N3CCOC3=O)[C@@H]2c2ccc(F)cc2)c1 returned HDAC3 inh -5, Runt-CBFb FRET 18, CaV13 FRET inh -4, RanGTP-Imp inh 18*, Runt-SMMHC FRET 56, LANA-H2B inh 1 and YIC FRET counter 35*.
For COc1ccc(C(=O)NCCNc2nc3cc(C)cc(C)c3cc2C#N)cc1 the results were CaV13 FRET inh -13.
Cc1c(Br)c(=O)oc2c(Br)c(O)c(O)cc12 was read as HDAC3 inh -12, Runt-CBFb FRET 55*, CaV13 FRET inh -3, RanGTP-Imp inh 26*, Runt-SMMHC FRET 76*, LANA-H2B inh 1 and YIC FRET counter 11*.
Screening CSc1nc(-c2ccc(N(C)C)cc2)c(C#N)c(=O)n1C returned HDAC3 inh 0, Runt-CBFb FRET 48, CaV13 FRET inh -7, RanGTP-Imp inh 17*, Runt-SMMHC FRET 85*, LANA-H2B inh -3 and YIC FRET counter 9.4*.
O=C1CC(c2ccc3c(c2)OCO3)Sc2nc3ccccc3n21 (stereo not given) was read as HDAC3 inh -1, Runt-CBFb FRET -1, RanGTP-Imp inh 3, Runt-SMMHC FRET -7 and LANA-H2B inh 2.
c1ccc(-n2nnnc2-c2cnc(-c3cccnc3)nc2-c2cccs2)cc1 was read as HDAC3 inh -7, Runt-CBFb FRET -3, CaV13 FRET inh -5, RanGTP-Imp inh 17*, Runt-SMMHC FRET -2, LANA-H2B inh 2 and YIC FRET counter >50.
For CC1CC(=O)N(C)c2ccc([N+](=O)[O-])cc2N1 (stereo not given) the results were HDAC3 inh inconclusive, Runt-CBFb FRET 1, CaV13 FRET inh -3, RanGTP-Imp inh 0, Runt-SMMHC FRET 3 and LANA-H2B inh -4.
Screening Cc1c2ccncc2cc2c1[nH]c1ccccc12 returned CaV13 FRET inh -13.
